Series [1] concerns the target Delta-type opioid receptor (Rattus norvegicus) (UniProt P33533). Briefly: Agonist activity at rat delta opioid receptor expressed in rat C6 cell membranes assessed as stimulation of [35S]GTPgammaS binding incubated for 1 hr relative to DPDPE. The class given is functional.
Series [2] concerns the target Mu-type opioid receptor (Rattus norvegicus) (UniProt P33535). Briefly: Agonist activity at rat mu opioid receptor expressed in rat C6 glioma cell membranes assessed as stimulation of [35S]GTPgammaS binding measured after 1 hr relative to DAMGO. The class given is functional. In general terms: GTPγS resists hydrolysis and so accumulates on activated G proteins.
Series [3] concerns the target T1, Kappa-type opioid receptor (Homo sapiens, UniProt P41145). Briefly: Agonist activity at human kappa opioid receptor expressed in CHO cell membranes assessed as stimulation of [35S]GTPgammaS binding measured after 1 hr. The class given is functional.
For series [4], the target named is T1, Kappa-type opioid receptor. Briefly: Agonist activity at human kappa opioid receptor expressed in CHO cell membranes assessed as stimulation of [35S]GTPgammaS binding to G protein incubated for 1 hr relative to U69,593. The class given is functional.
In series [5] the target is T2, Delta-type opioid receptor (Rattus norvegicus, UniProt P33533). Briefly: Agonist activity at rat delta opioid receptor expressed in rat C6 cell membranes assessed as stimulation of [35S]GTPgammaS binding measured after 1 hr. The class given is functional.
T2 sequence (P33533 whole entry): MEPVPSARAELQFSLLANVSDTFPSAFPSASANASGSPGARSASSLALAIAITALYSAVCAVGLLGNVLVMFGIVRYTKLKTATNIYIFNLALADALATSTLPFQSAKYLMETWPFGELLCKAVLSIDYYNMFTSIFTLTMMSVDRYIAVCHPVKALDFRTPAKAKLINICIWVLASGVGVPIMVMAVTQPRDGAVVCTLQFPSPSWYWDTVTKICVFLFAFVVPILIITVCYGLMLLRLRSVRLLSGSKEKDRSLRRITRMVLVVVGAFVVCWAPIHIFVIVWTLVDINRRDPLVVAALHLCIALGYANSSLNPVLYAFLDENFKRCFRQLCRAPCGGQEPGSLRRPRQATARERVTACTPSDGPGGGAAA
Another series has as its system Mus musculus. Briefly: Antinociceptive activity in C57BL/6 mouse assessed as increase in latency to tail withdrawal up to 10 mg/kg, ip administered at 30 mins interval measured during compound dosing by warm water tail withdrawal assay relative to control. The class given is functional. An outline of the steps: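 Male C57BL/6 mice, 20–30 g, 8–16 weeks. Saline ip, baseline latency 30 min later; then cumulative ip doses 1, 3.2, 10 mg/kg in 5% DMSO/saline at 30 min intervals, latency read 30 min after each. Tail tip (2–3 cm) in 50°C water, 20 s cutoff; expressed as % MPE (MPE = 20 s).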

Series [6] has as its target T3, Mu-type opioid receptor (Rattus norvegicus, UniProt P33535). Briefly: Agonist activity at rat mu opioid receptor expressed in rat C6 cell membranes assessed as stimulation of [35S]GTPgammaS binding measured after 1 hr. The class given is functional. An outline of the steps:
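Membranes (10–20 μg protein/tube) from stably transfected cells incubated 1 h at 25°C in 50 mM Tris-HCl, 100 mM NaCl, 5 mM MgCl2, pH 7.4, with 0.1 nM [35S]-GTPγS, 30 μM GDP and varying test concentrations; filtration, scintillation counting.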

The species entered for another series is Rattus norvegicus. Briefly: Selectivity ratio of Ki for rat delta opioid receptor expressed in rat C6 cell membranes to Ki for rat mu opioid receptor expressed in rat C6 cell membranes. The class given is cell-based. An outline of the steps: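 Competition binding against 0.2 nM [3H]-diprenorphine, using C6 membranes expressing rat MOR or rat DOR (20 μg protein/tube). Run in 50 mM Tris-HCl pH 7.4, 1 h at room temperature with shaking, then filtration and scintillation counting. Nonspecific binding with 10 μM naloxone.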

For series [7], the target named is T1, Kappa-type opioid receptor. Briefly: Displacement of [3H]diprenorphine from human kappa opioid receptor expressed in CHO cell membranes measured after 1 hr by liquid scintillation counting method. An outline of the steps:
(§1)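 Competition with 0.2 nM [3H]-diprenorphine on membranes (20 μg protein/tube) from stably transfected cells in 50 mM Tris-HCl pH 7.4, 1 h at room temperature with shaking; GF/C filtration, three washes, scintillation counting. Nonspecific binding defined with 10 μM naloxone.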
Background: Displacement assays read how much labelled ligand stays bound in the presence of the test substance.

Series [8] deals with T2, Delta-type opioid receptor. Briefly: Displacement of [3H]diprenorphine from rat delta opioid receptor expressed in rat C6 cell membranes measured after 1 hr by liquid scintillation counting method.
Series [9] concerns the target T3, Mu-type opioid receptor. Briefly: Displacement of [3H]diprenorphine from rat mu opioid receptor expressed in rat C6 cell membranes measured after 1 hr by liquid scintillation counting method. The procedure, abridged:
as §1

Series [10] can be described thus: Lipophilicity, log P of the compound. The conditions noted are these: octanol/water. The class given is physicochemical.

Each structure is given as a SMILES string. The source made the active and inactive calls.

T3 sequence (P33535 whole entry): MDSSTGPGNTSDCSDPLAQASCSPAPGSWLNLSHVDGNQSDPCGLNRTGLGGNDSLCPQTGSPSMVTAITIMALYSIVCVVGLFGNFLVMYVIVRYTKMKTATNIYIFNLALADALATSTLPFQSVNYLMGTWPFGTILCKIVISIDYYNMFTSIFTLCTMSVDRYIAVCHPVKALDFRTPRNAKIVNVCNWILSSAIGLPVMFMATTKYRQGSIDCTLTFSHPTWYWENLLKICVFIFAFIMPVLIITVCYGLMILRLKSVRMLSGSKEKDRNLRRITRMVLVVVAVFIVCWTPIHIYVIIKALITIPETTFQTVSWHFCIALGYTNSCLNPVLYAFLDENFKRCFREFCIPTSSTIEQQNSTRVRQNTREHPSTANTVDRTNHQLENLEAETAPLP
Sequence of Mu-type opioid receptor (Rattus norvegicus) (P33535 whole entry): as above
Sequence of Delta-type opioid receptor (Rattus norvegicus) (P33533 whole entry): as the sequence (P33533 whole entry) above
T1 sequence (P41145 whole entry): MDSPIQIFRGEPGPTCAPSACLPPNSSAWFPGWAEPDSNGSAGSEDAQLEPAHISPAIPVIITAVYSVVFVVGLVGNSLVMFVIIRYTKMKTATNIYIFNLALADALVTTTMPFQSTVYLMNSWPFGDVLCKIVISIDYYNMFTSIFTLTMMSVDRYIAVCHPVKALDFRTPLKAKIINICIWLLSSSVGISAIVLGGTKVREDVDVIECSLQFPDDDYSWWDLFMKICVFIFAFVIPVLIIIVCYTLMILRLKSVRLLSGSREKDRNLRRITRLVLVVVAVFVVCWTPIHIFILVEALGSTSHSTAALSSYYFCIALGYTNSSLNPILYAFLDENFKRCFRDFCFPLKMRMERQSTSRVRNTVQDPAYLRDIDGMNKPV

Take `Cc1cc(O)cc(C)c1C[C@H](N)C(=O)N[C@@H]1CCN(C(=O)C2CC2)c2ccc(Cc3cnc4ccccc4c3)cc21.O=C(O)C(F)(F)F`: the values for the Efficacy in series [1] and in series [2] were 84% and 47%, respectively. In addition, the EC50 result is “Not Active” in series [3] (cho), 0.71 nM in series [5] (read-out: EC50) and 0.34 nM on Mu-type opioid receptor [6]. Moreover, the Efficacy result in [4] is “inactive”. Besides, the MPE entry in the series on Mus musculus was “inactive”. Further, the Ratio Ki in the series filed under Rattus norvegicus was 2. The Ki stood at 84 nM in series [7], 0.08 nM in series [8] and 0.05 nM at Mu-type opioid receptor [9]. The same compound came in with a lipophilicity (logP) in series [10] of 3.8.

For the compound `Cc1cc(O)cc(C)c1C[C@H](N)C(=O)N[C@@H]1CCN(S(C)(=O)=O)c2ccc(Cc3ccc4ccccc4c3)cc21.O=C(O)C(F)(F)F`, the Efficacy result in [1] and in series [4] was “inactive” in each case. For the same compound, the Efficacy in series [2] came to 102%. Besides, the EC50 entry in series [3] (cho) is “Not Active”; in [5] (c6), “Not Active”; on Mu-type opioid receptor [6], 0.23 nM. Moreover, the MPE entry in the series with Mus musculus is “inactive”. In the series listed under Rattus norvegicus, the Ratio Ki was determined as 24. Also, the Ki in [7] was found to be 27 nM; in [8], 0.95 nM; at Mu-type opioid receptor [9] it was 0.04 nM. The compound also displayed a logP in series [10] of 4.4.

For `Cc1cc(O)cc(C)c1C[C@H](N)C(=O)N[C@@H]1CCNc2ccc(Cc3ccc4ccccc4c3)cc21`, the lipophilicity (logP) in series [10] came to 4.9.

For `Cc1cc(O)cc(C)c1C[C@H](N)C(=O)N[C@@H]1CCNc2ccc(Cc3ccc4c(c3)OCCO4)cc21.O=C(O)C(F)(F)F`, the Efficacy result in series [1] and in series [4] was “inactive” throughout. Also, the Efficacy in series [2] amounted to 88%. Further, the 50% effective concentration (EC50) result was “Not Active” in series [3] (cho), “Not Active” in series [5] (c6) and 7.3 nM at Mu-type opioid receptor [6]. Besides, the MPE entry in the series on Mus musculus is “inactive”. In addition, in the series filed under Rattus norvegicus, the Ratio Ki was found to be 16. The logP in series [10] amounted to 3.5.

Consider `Cc1cc(O)cc(C)c1C[C@H](N)C(=O)N[C@@H]1CCN(C(=O)c2ccccc2)c2ccc(Cc3cc4ccccc4o3)cc21.O=C(O)C(F)(F)F`, for which the Efficacy result in [1] and in series [4] was “inactive” throughout. In addition, the Efficacy in series [2] lay in the range of 58 to 64%. In addition, the EC50 result in series [3] (cho) was “Not Active”; in [5] (c6), “Not Active”; on Mu-type opioid receptor [6], 12 nM. Further, in the series with Mus musculus, the MPE result is “inactive”. Moreover, the Ratio Ki in the series filed under Rattus norvegicus stood at 2. Further, the Ki was determined as 100 nM in series [7], 0.64 nM in [8] and 0.35 nM on Mu-type opioid receptor [9]. In series [10], this compound had a log partition coefficient (logP) of 5.2.

Regarding `Cc1cc(O)cc(C)c1C[C@H](N)C(=O)N[C@@H]1CCN(C(=O)c2ccccc2)c2ccc(Cc3cnc4ccccc4c3)cc21.O=C(O)C(F)(F)F`, the Efficacy in [2] was 43%. Also, the 50% effective concentration (EC50) entry in [3] (cho) was “Not Active”; in [5] (c6), “Not Active”; on Mu-type opioid receptor [6] it was 1 nM. Besides, in [4], the Efficacy entry is “inactive”. In addition, in the series on Mus musculus, the MPE worked out at 100%. For the same compound, the results for the Ki (in series [7]; in series [8]; at Mu-type opioid receptor [9]) were 100 nM, 0.74 nM and 0.04 nM, respectively.

In series [10], `CC(=O)N1CC[C@@H](NC(=O)[C@@H](N)Cc2c(C)cc(O)cc2C)c2cc(Cc3ccccc3)ccc21` showed a logP of 3.4.

As for `CC(=O)N1CC[C@@H](NC(=O)[C@@H](N)Cc2c(C)cc(O)cc2C)c2cc(Cc3ccc4c(c3)OCCO4)ccc21.O=C(O)C(F)(F)F`, the Efficacy entry in series [1] and in series [4] was “inactive” in each case. For the same compound, the Efficacy in series [2] is 45%. The concentration giving a half-maximal response (EC50) result in series [3] (cho) is “Not Active”; in series [5] (c6), “Not Active”; on Mu-type opioid receptor [6], 13 nM. Besides, the MPE with Mus musculus turned out to be 75%. Moreover, the Ratio Ki in the series listed under Rattus norvegicus was determined as 2. Besides, the Ki in series [7] was found to be 142 nM; in series [8], 0.83 nM; at Mu-type opioid receptor [9], 0.38 nM. The same compound gave a logP in series [10] of 3.1.

The compound `CC(=O)N1CC[C@@H](NC(=O)[C@@H](N)Cc2c(C)cc(O)cc2C)c2cc(Cc3ccc4ccccc4c3)ccc21` showed a log partition coefficient (logP) in series [10] of 4.5.

Turning to `Cc1cc(O)cc(C)c1C[C@H](N)C(=O)N[C@@H]1CCNc2ccc(CN3CCc4ccccc4C3)cc21.O=C(O)C(F)(F)F`, the Efficacy result in series [1] was “inactive”. The results for the Efficacy in series [2] and in series [4] were 105% and 25%, respectively. Further, the results for the EC50 (in series [3] (read-out: EC50); in [5] (c6); on Mu-type opioid receptor [6]) were 90 nM, “Not Active” and 0.4 nM, respectively. Further, the MPE result with Mus musculus is “inactive”. The inhibition constant (Ki) in series [7] is 2.2 nM; in [8] it was 3.1 nM; at Mu-type opioid receptor [9], 0.03 nM. This compound yielded a logP in series [10] of 3.7.

For the compound `Cc1cc(O)cc(C)c1C[C@H](N)C(=O)N[C@@H]1CCN(C(=O)C2CC2)c2ccc(Cc3ccc4c(c3)OCCO4)cc21.O=C(O)C(F)(F)F`, the Efficacy result in series [1] and in [4] was “inactive” throughout. Further, in [2], the Efficacy came to 36%. The EC50 result in series [3] (cho) is “Not Active”; in series [5] (c6), “Not Active”; on Mu-type opioid receptor [6] it was 6 nM. The MPE result in the series with Mus musculus was “inactive”. For the same compound, the Ratio Ki in the series listed under Rattus norvegicus came out at 0.7. Moreover, the Ki in series [7] came to 412 nM; in series [8] it was 0.19 nM; at Mu-type opioid receptor [9], 0.28 nM. The compound further gave a logP in series [10] of 3.7.

With `Cc1cc(O)cc(C)c1C[C@H](N)C(=O)N[C@@H]1CCN(C(=O)C2CC2)c2ccc(Cc3cc4ccccc4o3)cc21.O=C(O)C(F)(F)F`, the Efficacy in series [1] was 52%; in series [2], 89%. The EC50 result is “Not Active” in series [3] (cho), 3.7 nM in series [5] (read-out: EC50) and 0.9 nM on Mu-type opioid receptor [6]. For the same compound, the Efficacy result in series [4] was “inactive”. In the series with Mus musculus, the MPE entry is “inactive”. The Ki in [7] was found to be 98 nM; in [8], 0.26 nM; on Mu-type opioid receptor [9], 0.05 nM. The compound further gave a logP in series [10] of 4.5.

Turning to `Cc1cc(O)cc(C)c1C[C@H](N)C(=O)N[C@@H]1CCN(C(=O)C2CC2)c2ccc(CN3CCc4ccccc4C3)cc21.O=C(O)C(F)(F)F`, the Efficacy entry in series [1] and in [4] was “inactive” throughout. Moreover, the Efficacy in [2] stood at 95%. Besides, the values for the EC50 result (in series [3] (cho); in series [5] (c6); on Mu-type opioid receptor [6]) were “Not Active”, “Not Active” and 0.52 nM, respectively. Further, the MPE in the series with Mus musculus was 60%. Besides, the Ratio Ki in the series filed under Rattus norvegicus came to 7. In addition, the Ki in [7] amounted to 40 nM; in [8] it was 0.88 nM; on Mu-type opioid receptor [9], 0.12 nM. This compound showed a log partition coefficient (logP) in series [10] of 3.8.

The compound `Cc1cc(O)cc(C)c1C[C@H](N)C(=O)N[C@@H]1CCN(C(=O)C2CC2)c2ccc(Cc3ccccc3)cc21` had a lipophilicity (logP) in [10] of 3.9.

Consider `Cc1cc(O)cc(C)c1C[C@H](N)C(=O)N[C@@H]1CCNc2ccc(Cc3cc4ccccc4o3)cc21.O=C(O)C(F)(F)F`, for which the Efficacy entry in [1] and in [4] was “inactive” in each case. The Efficacy in series [2] was determined as 98%. Besides, the values for the EC50 entry (in series [3] (cho); in series [5] (c6); on Mu-type opioid receptor [6]) were “Not Active”, “Not Active” and 1.1 nM, respectively. In the series on Mus musculus, the MPE came to 50%. Also, in the series filed under Rattus norvegicus, the Ratio Ki was 44. Besides, the inhibition constant (Ki) in series [7] worked out at 40 nM; in series [8], 5 nM. Also, the logP in [10] was 4.3.

In series [10], `Cc1cc(O)cc(C)c1C[C@H](N)C(=O)N[C@@H]1CCN(C(=O)c2ccccc2)c2ccc(Cc3ccccc3)cc21` registered a log partition coefficient (logP) of 4.6.

The term EC50 denotes the concentration that produces a half-maximal response. As a reminder, the Ki is a dissociation constant, usually derived from enzyme kinetics or from competition with a known ligand. Broadly, the logP is the decadic logarithm of the partition coefficient of the neutral form, usually between octanol and water. The low end stands for a more hydrophilic compound, the high end for a more lipophilic compound.
